An excerpt weighted towards active compounds, which were near 3.1% of everything screened.
TbHK1 inh – blocks Trypanosoma brucei hexokinase 1 activity; AID 1430; 220,000 compounds, 0.11% hits; inhibition, % at 10 µM; recombinant TbHK1, G6PDH-coupled NADH A340;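 active = inhibition of 50% or more in the single-dose primary screen; inactive = inhibition below 50%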
Hsp70 act – switches on Hsp70 transcription. HeLa Hsp70 promoter luciferase reporter, luminescence; scaled: vehicle 0, proteasome-inhibitor control 100%. 200,000 compounds, 0.04% hits. activation, % at 10 µM;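 active = activation above the mean across all tested compounds plus 3 SD, cutoff set per campaign, cut at about 5.5% in these data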
HKDC1 inhibitor – inhibitors of human hexokinase HKDC1 | Q2TB90 | recombinant HKDC1, G6PDH/diaphorase resazurin coupled fluorescence | 340,000 compounds, 0.16% hits | inhibition, % at 20 µM;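 active = inhibition above about 35% when tested at 20 µM, limit read from the data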
Target sequence (Q2TB90 whole entry, looked up): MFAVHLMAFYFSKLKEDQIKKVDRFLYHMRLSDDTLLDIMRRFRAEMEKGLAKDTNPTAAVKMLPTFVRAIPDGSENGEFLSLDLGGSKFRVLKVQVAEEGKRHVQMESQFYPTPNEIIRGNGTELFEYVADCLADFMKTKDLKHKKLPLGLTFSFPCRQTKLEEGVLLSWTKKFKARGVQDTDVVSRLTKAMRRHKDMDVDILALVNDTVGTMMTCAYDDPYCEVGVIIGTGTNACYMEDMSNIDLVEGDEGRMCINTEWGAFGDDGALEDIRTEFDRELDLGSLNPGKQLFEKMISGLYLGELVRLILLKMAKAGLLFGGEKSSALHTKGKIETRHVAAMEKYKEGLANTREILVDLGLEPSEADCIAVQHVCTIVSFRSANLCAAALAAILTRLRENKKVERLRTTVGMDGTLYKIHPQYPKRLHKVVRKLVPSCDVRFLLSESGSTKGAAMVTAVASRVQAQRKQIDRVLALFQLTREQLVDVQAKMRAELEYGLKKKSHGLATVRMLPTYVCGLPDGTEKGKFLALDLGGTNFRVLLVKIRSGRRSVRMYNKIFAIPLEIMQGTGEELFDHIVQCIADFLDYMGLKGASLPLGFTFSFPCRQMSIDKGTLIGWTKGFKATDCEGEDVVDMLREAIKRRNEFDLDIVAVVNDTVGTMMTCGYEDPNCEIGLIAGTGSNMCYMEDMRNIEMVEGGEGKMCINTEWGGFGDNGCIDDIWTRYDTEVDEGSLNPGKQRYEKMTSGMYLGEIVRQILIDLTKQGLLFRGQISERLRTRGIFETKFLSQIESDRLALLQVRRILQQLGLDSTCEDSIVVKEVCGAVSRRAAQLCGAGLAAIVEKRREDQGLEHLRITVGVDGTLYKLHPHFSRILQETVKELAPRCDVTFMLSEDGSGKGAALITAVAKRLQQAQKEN
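Incubation: 90 min at room temperature in dark / Material: recombinant HKDC1 (HK5) hexokinase enzyme, produced in-house / Quantity: enzyme 5 µg/mL final / Compound: one dose of 20 µM, 1% DMSO / Reagent: glucose and ATP substrates / Buffer or medium: Tris pH 8.0 buffer with MgCl2, Tween-20, BSA, BME / Technique: resorufin fluorescence at 613 nm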
HSP90 refold inh – blocks HSP90-mediated luciferase refolding in reticulocyte lysate; Rabbit reticulocyte lysate, luciferase refolding luminescence, 3 h; inhibition, % at 5.6 µM; 290,000 compounds, 0.91% hits; AID 1789;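 active = inhibition above the screen-wide mean plus 3 SD, computed separately per campaign, cut at about 16% in these data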;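 also: inhibitors lower the luminescence because luciferase stays unfolded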
HSF1 inhib – HSF1 inhibition | activity change, negative = inhibition, % at 7.5 µM (by protocol) | 300,000 compounds, 0.77% hits | NIH3T3-HGL HSE-luciferase, MG132-induced, luminescence 8 h; stronger effect = lower value;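 active = more than half of replicate wells show activity change below -50%, luminescence cut by over half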;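 also: luciferase reports HSF-1 transcriptional activity via heat shock element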
HSF-1 act – increases HSF-1 driven luciferase reporter signal; activation, % at 9 µM; NIH3T3-HGL HSF-1 luciferase reporter, MG132, 8 h; 100% = twice DMSO control signal; 300,000 compounds, 1.7% hits; AID 504408;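 active = mean replicate activation of at least 50% with a set share of replicates each reaching 50%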
HKDC1 act conf2 – confirmation of human HKDC1 activators. shares compounds with HKDC1 inhibitor. recombinant HKDC1, G6PDH/diaphorase resazurin fluorescence; stronger effect = lower value. inhibition, % at 20 µM. 740 compounds, 14% hits. AID 504708;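 active = inhibition at or below a set negative limit, negative inhibition meaning the enzyme was activated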
Hits are given with their value; i = inactive; nt = no result given; ! = a repeat was not active.

SMILES	TbHK1 inh	Hsp70 act	HKDC1 inhibitor	HSP90 refold inh	HSF1 inhib	HSF-1 act	HKDC1 act conf2
CCN(CC(=O)Nc1cc(Cl)ccc1C)C(=O)CCOc1ccccc1C	nt	nt	i	i	i	i	nt
Cc1ccccc1N=C1NN=C(c2ccccc2F)CS1	i	i	i	i	i	i	-40
O=C(CSc1nnc(CCCN2C(=O)c3cccc4cccc(c34)C2=O)n1-c1ccccc1)N1CCN(CCO)CC1	i	i	42.4	i	i	i	i
COc1ccc(N=C2NN=C(c3ccc4c(c3)OCCO4)CS2)cc1	i	i	i	i	i	i	-33.1
O=C1C(Cl)=C(N2CCN(c3ccccc3[N+](=O)[O-])CC2)C(=O)c2ccccc21	i	i	40.0	i	i	124.5	i
O=C(NCCCN1CCCCCC1)c1ccc2c(Cl)c3c(nc2c1)CCCC3	i	i	i	i	i	i	nt
CN(C1CCCCC1)S(=O)(=O)c1cn(C)c(=O)n(C)c1=O	nt	nt	i	nt	nt	nt	nt
CSc1ccc(CNC(=O)C2CCC(=O)N(CCc3cccc(F)c3)C2)cc1 (configuration not stated)	nt	nt	i	i	i	i	nt
O=C(N/N=C/c1ccccc1F)c1ccccc1OCc1ccccc1	nt	nt	i	i	i	i	nt
O=C(O)c1ccccc1NS(=O)(=O)c1ccc(N/N=C/c2cccc(O)c2O)c([N+](=O)[O-])c1	nt	nt	36	nt	nt	nt	i
Cc1ccc(C(=O)c2coc3c2C(=O)C(=O)c2ccccc2-3)cc1	i	i	57	i	i	i	i
COc1ccc(Cl)c2c1[nH]c1nc(SCc3cccnc3)nnc12	i	i	i	i	i	i	nt
COc1cc(/C=C2\SC(=O)N(c3cccc(Cl)c3)C2=O)cc([N+](=O)[O-])c1O	i	i	51.5	i	nt	nt	i
c1ccc2oc(C3=NNC(=NC4CC4)SC3)cc2c1	i	i	i	i	i	i	i
Cn1c2ccccc2c2ccc3c(c21)C(=O)C=CC3=O	nt	nt	37	nt	nt	nt	i
CCOC(=O)c1sc(NC(=O)c2ccc(S(=O)(=O)N(C)C)cc2)nc1C	i	i	i	i	i	i	nt
Cc1cc(C)cc(-n2c(N)c(C(=O)Nc3c(C)n(C)n(-c4ccccc4)c3=O)c3nc4ccccc4nc32)c1	i	i	38	i	i	i	i
O=C(Sc1nnc(-c2ccccc2)o1)N1c2ccccc2Sc2ccccc21	i	i	37.2	i	i	i	i
C(#Cc1ccccc1)CN1CCCCC1	i	i	i	i	i	i	nt
CC(NC(=O)CSc1ncn[nH]1)c1ccc(Cl)cc1Cl (configuration not stated)	nt	nt	i	i	i	i	nt
COc1cc(/C=C2\SC(=O)N(c3ccc(Cl)cc3)C2=O)cc([N+](=O)[O-])c1O	i	i	44.4	66.4	nt	nt	i
CCCCCCSc1cccc(-c2nc3ccc(Cl)cn3c2NCc2ccccc2)c1	nt	nt	i	nt	i	i	nt
O=C(Nc1c(F)cccc1F)c1cnc(N2CCN(c3ccccn3)CC2)c2ccccc12	i	i	i	i	i	i	nt
Cc1csc(NC(=O)c2ccc(C(=O)Nc3nc(C)cs3)cc2)n1	i	nt	nt	i	i	i	nt
CC(=NNC(=S)Nc1cccc(C)c1)c1ccccn1	nt	nt	i	nt	nt	nt	-60.1
SMILES	TbHK1 inh	Hsp70 act	HKDC1 inhibitor	HSP90 refold inh	HSF1 inhib	HSF-1 act	HKDC1 act conf2
CCOc1ccccc1C(=O)NC(C(=O)NCCc1ccccn1)C(C)C (configuration not stated)	nt	nt	i	nt	nt	nt	nt
COc1ccccc1N(CC(=O)N/N=C/c1c(O)ccc2ccccc12)S(C)(=O)=O	i	i	i	i	i	i	i
CCNC(=O)COc1ccc(/C=C2\COc3ccccc3C2=O)cc1OC	nt	nt	i	i	i	i	nt
O=c1[nH][nH]c2c(N=Cc3ccccc3O)ccc(F)c12	i	nt	38	i	nt	nt	i
C=C(C)CN=CC1(C)CCC(C)=CO1 (configuration not stated)	nt	nt	i	nt	nt	nt	nt
CCc1cccc(NC(=O)Cn2c(=O)n(CCC(=O)NCC3CCCO3)c(=O)c3cc(OC)c(OC)cc32)c1 (configuration not stated)	nt	nt	i	i	i	i	nt
COc1ccccc1-n1c(C)c(C(=O)O)c2cc(OC)c3ccccc3c21	nt	nt	i	i	i	i	nt
Cc1ccc(NC(=O)c2ccccc2)cc1	i	i	i	i	i	i	nt
Clc1ccc(-n2nnnc2SCc2cn3ccccc3n2)cc1	i	i	i	i	i	i	nt
CCc1ccc2c(c1)C(NC(C)=O)C(=O)N2CCN1CCOCC1 (configuration not stated)	nt	nt	80.1	i	i	i	i
O=C(Nc1ccc(Cl)cc1)N1CCC(CO)(Cc2ccccc2)CC1	i	i	i	i	i	i	nt
O=C(Nc1ccc(S(=O)(=O)NCc2ccccc2)cc1)C1CCCCC1	nt	nt	i	i	i	i	nt
O=C(CCN1C(=O)/C(=C/c2ccccc2Cl)SC1=S)NC1CCCC1	nt	nt	i	i	i	i	nt

From PubChem
